The source made the active and inactive calls. The calls are words filed in the database; no cut-off is given here.
Tests used:
[1] = molecular target: Rho-associated protein kinase 2 (Rattus norvegicus) (UniProt Q62868); assay: Inhibition of rat ROCK2 at 10 uM relative to control
Canis familiaris [2] = assay: Antithrombotic activity in Beagle dog model of arterial thrombosis and bleeding assessed as blood loss at 0.005 to 0.24 ug/kg/min, iv via bolus for 29 mins and measured for 15 mins; format: functional, organism-based; conditions: Canis lupus familiaris
Method in brief: (§1)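 Modified Folts' model of thrombosis in a damaged, stenosed femoral artery of anesthetized dogs. Animals first received saline vehicle. Consecutive i.v. doses then followed, each given over a 30-min period as a bolus (0.03–1.3 μg kg−1) plus an infusion (0.005–0.24 μg kg min−1). Read-outs were cyclic flow reductions, expressed as % restoration of blood flow, plus bleeding time, blood loss and plasma drug exposure. Mean ± SEM, n = 6.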

Rattus norvegicus [3] = assay: Insulin sensitizing activity in Sprague-Dawley rat hyperinsulinemic-euglycemic glucose clamp model assessed as total insulin level during infusion of human insulin at 6000 ug/kg/min, iv for 2 mins followed by 300 ug/kg/min, iv for 28 mins measured during clamp 1 (reference value: 2.2 +/- 0.1 nM); format: functional; conditions: time 30 min, 0.5 h
Method in brief: (§2)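 Anesthetized rats; hyperinsulinemic–euglycemic clamp with human insulin infused. A baseline clamp (Clamp1) was followed by a second clamp (Clamp2) with vehicle or drug i.v. The drug was given as a low dose (1000 μg kg−1 + 50 μg kg min−1) or a high dose (6000 μg kg−1 + 300 μg kg min−1). Steady-state glucose infusion rate for euglycemia was recorded, with plasma glucose, human insulin and total insulin; mean ± SEM, n = 4–5/group.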

[4] = molecular target: Dual specificity mitogen-activated protein kinase kinase 1 (Homo sapiens) (UniProt Q02750); assay: Inhibition of mitogen activated protein kinase kinase 1 (unknown origin) at 10 uM relative to control
Rattus norvegicus [5] = assay: Insulin sensitizing activity in Sprague-Dawley rat hyperinsulinemic-euglycemic glucose clamp model assessed as total insulin level during infusion of human insulin at 1000 ug/kg/min, iv for 2 mins followed by 50 ug/kg/min, iv for 28 mins measured during clamp 2 (reference value: 2.2 +/- 0.1 nM); format: functional; conditions: time 30 min, 0.5 h; method in brief: as §2
[6] = molecular target: Serine-protein kinase ATM (Homo sapiens, UniProt Q13315); assay: Inhibition of ATM (unknown origin)
[7] = molecular target: Serine/threonine-protein kinase PAK 5 (Homo sapiens) (UniProt Q9P286); assay: Inhibition of human PAK5 at 10 uM relative to control
[8] = molecular target: Dual specificity tyrosine-phosphorylation-regulated kinase 1A (Rattus norvegicus) (UniProt Q63470); assay: Inhibition of rat DYRK1A at 10 uM relative to control
Rattus norvegicus [9] = assay: Insulin sensitizing activity in Sprague-Dawley rat hyperinsulinemic-euglycemic glucose clamp model assessed as human insulin level during infusion of human insulin at 6000 ug/kg/min, iv for 2 mins followed by 300 ug/kg/min, iv for 28 mins measured during clamp 2 (reference value: 1.8 +/- 0.1 nM); format: functional; conditions: time 30 min, 0.5 h; method in brief: as §2
Rattus norvegicus [10] = assay: Insulin sensitizing activity in Sprague-Dawley rat hyperinsulinemic-euglycemic glucose clamp model assessed as basal glucose level during infusion of human insulin at 6000 ug/kg/min, iv for 2 mins followed by 300 ug/kg/min, iv for 28 mins by colorimetry (reference value: 8.1 +/- 0.7 mM); format: functional; conditions: time 30 min, 0.5 h; method in brief: as §2
[11] = Toxicity in Sprague-Dawley rat hyperinsulinemic-euglycemic glucose clamp model assessed as change in heart rate at 6000 ug/kg/min, iv for 2 mins followed by 300 ug/kg/min, iv for 28 mins; format: organism-based; conditions: in vivo, 0.5 h, time 30 min
Method in brief: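 Anesthetized rats underwent two consecutive hyperinsulinemic–euglycemic clamps with human insulin infusion: a baseline Clamp1, then Clamp2 with vehicle or AZD6482 i.v. (n = 4–5/group). Blood pressure and heart rate were followed during control periods and after drug administration. Steady-state glucose infusion rate maintained euglycemia.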

[12] = molecular target: Mitogen-activated protein kinase 14 (Homo sapiens, UniProt Q16539); assay: Inhibition of human p38a
Rattus norvegicus [13] = assay: Insulin sensitizing activity in Sprague-Dawley rat hyperinsulinemic-euglycemic glucose clamp model assessed as human insulin level during infusion of human insulin at 1000 ug/kg/min, iv for 2 mins followed by 50 ug/kg/min, iv for 28 mins measured during clamp 1 (reference value: 1.7 +/- 0.1 nM); format: functional; conditions: time 30 min, 0.5 h; method in brief: as §2
[14] = molecular target: Dual specificity tyrosine-phosphorylation-regulated kinase 2 (Homo sapiens) (UniProt Q92630); assay: Inhibition of human DYRK2 at 10 uM relative to control
[15] = molecular target: Homeodomain-interacting protein kinase 3 (Homo sapiens) (UniProt Q9H422); assay: Inhibition of human HIPK3 at 10 uM relative to control
[16] = molecular target: Eukaryotic elongation factor 2 kinase (Homo sapiens) (UniProt O00418); assay: Inhibition of human EF2K at 10 uM relative to control
Rattus norvegicus [17] = assay: Insulin sensitizing activity in Sprague-Dawley rat hyperinsulinemic-euglycemic glucose clamp model assessed as glucose level during infusion of human insulin at 1000 ug/kg/min, iv for 2 mins followed by 50 ug/kg/min, iv for 28 mins measured during clamp 1 by colorimetry (reference value: 8.4 +/- 0.8 mM); format: functional; conditions: time 30 min, 0.5 h; method in brief: as §2
[18] = molecular target: Calcium/calmodulin-dependent protein kinase kinase 2 (Homo sapiens) (UniProt Q96RR4); assay: Inhibition of human CAMKKbeta at 10 uM relative to control
Rattus norvegicus [19] = assay: Insulin sensitizing activity in Sprague-Dawley rat hyperinsulinemic-euglycemic glucose clamp model assessed as glucose level during infusion of human insulin at 6000 ug/kg/min, iv for 2 mins followed by 300 ug/kg/min, iv for 28 mins measured during clamp 2 by colorimetry (reference value: 8.1 +/- 0.7 mM); format: functional; conditions: time 30 min, 0.5 h; method in brief: as §2
[20] = molecular target: MAP/microtubule affinity-regulating kinase 3 (Homo sapiens) (UniProt P27448); assay: Inhibition of human MARK3 at 10 uM relative to control
[21] = molecular target: Fibroblast growth factor receptor 1 (Homo sapiens, UniProt P11362); assay: Inhibition of human FGFR1
Focal adhesion kinase 1 = Focal adhesion kinase 1 (Homo sapiens, UniProt Q05397); assay: Inhibition of human FAK
Canis familiaris [22] = assay: Antithrombotic activity in Beagle dog model of arterial thrombosis and bleeding assessed as increase in bleeding time at 0.005 to 0.24 ug/kg/min, iv via bolus for 29 mins and measured for 15 mins; format: functional, organism-based; conditions: Canis lupus familiaris; method in brief: as §1
[23] = molecular target: Protein kinase C zeta type (Homo sapiens) (UniProt Q05513); assay: Inhibition of human PKCz at 10 uM relative to control
[24] = molecular target: Serine/threonine-protein kinase pim-3 (Homo sapiens) (UniProt Q86V86); assay: Inhibition of human PIM3 at 10 uM relative to control
[25] = molecular target: Tyrosine-protein kinase CSK (Homo sapiens, UniProt P41240); assay: Inhibition of human CSK
[26] = molecular target: Mitogen-activated protein kinase 9 (Homo sapiens) (UniProt P45984); assay: Inhibition of human MAPK9 at 10 uM relative to control
[27] = Protein binding in rat plasma assessed as unbound fraction; format: ADME, cell-free
[28] = molecular target: Serine/threonine-protein kinase Chk2 (Homo sapiens) (UniProt O96017); assay: Inhibition of human CHK2 at 10 uM relative to control

MAP/microtubule affinity-regulating kinase 3 (Homo sapiens), sequence (P27448 whole entry, looked up): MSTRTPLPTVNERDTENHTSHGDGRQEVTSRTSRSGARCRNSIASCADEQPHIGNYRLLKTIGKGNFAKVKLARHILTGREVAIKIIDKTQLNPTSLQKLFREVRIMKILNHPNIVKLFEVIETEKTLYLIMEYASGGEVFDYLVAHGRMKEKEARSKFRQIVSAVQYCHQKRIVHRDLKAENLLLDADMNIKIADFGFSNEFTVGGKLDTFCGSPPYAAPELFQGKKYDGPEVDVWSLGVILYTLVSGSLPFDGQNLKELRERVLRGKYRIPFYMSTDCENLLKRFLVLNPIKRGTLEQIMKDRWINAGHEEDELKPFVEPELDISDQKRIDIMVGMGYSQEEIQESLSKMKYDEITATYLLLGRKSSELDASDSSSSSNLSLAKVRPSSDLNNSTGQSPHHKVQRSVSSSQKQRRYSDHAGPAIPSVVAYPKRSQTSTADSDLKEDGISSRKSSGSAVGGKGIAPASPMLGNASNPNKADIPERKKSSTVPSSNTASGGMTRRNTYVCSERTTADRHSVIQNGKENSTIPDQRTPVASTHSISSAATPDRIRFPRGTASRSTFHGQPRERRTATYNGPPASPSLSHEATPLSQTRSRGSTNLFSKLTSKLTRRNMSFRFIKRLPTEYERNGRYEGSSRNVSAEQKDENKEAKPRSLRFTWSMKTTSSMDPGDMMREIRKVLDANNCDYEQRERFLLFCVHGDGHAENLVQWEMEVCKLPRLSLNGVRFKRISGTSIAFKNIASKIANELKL
Eukaryotic elongation factor 2 kinase (Homo sapiens), sequence (O00418 whole entry, the tested form may be a part): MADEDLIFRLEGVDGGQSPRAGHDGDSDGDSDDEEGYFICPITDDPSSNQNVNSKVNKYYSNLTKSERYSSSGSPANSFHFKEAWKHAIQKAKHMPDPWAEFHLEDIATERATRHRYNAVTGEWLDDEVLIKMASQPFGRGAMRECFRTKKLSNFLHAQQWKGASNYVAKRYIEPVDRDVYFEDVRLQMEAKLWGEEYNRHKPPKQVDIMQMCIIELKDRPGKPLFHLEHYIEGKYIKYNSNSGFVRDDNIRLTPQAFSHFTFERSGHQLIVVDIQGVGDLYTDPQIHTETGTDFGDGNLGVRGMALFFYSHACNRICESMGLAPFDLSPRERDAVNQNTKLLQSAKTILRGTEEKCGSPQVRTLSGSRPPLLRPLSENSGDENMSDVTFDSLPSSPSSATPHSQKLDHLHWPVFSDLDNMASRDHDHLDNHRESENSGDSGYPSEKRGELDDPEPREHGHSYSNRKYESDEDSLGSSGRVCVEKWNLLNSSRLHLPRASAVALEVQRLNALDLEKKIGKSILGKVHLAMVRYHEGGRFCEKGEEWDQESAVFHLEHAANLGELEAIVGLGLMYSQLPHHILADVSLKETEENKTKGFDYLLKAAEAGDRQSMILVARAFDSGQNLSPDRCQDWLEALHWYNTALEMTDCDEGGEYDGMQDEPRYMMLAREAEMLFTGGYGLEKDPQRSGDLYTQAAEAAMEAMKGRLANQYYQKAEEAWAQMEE
Serine/threonine-protein kinase PAK 5 (Homo sapiens), sequence (Q9P286 whole entry, looked up): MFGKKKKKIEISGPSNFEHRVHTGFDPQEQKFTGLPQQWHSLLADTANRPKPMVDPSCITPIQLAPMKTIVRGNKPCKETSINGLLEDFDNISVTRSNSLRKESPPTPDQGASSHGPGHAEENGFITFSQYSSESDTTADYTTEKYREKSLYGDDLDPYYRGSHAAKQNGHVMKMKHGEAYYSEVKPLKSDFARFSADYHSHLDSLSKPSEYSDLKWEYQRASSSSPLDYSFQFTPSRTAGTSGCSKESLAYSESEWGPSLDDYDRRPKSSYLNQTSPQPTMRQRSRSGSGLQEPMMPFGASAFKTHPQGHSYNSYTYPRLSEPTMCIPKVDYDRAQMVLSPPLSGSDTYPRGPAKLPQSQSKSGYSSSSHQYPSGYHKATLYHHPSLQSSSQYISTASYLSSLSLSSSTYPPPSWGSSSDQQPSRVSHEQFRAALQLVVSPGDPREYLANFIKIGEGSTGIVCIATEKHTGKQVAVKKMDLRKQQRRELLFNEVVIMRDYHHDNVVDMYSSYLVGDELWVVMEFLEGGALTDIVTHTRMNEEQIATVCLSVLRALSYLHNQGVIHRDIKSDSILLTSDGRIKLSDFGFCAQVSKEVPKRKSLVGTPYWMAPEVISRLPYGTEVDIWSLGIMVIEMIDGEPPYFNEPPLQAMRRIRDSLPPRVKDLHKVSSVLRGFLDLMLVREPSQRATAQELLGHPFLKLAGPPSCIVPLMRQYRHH
Dual specificity mitogen-activated protein kinase kinase 1 (Homo sapiens), sequence (Q02750 whole entry, the tested form may be a part): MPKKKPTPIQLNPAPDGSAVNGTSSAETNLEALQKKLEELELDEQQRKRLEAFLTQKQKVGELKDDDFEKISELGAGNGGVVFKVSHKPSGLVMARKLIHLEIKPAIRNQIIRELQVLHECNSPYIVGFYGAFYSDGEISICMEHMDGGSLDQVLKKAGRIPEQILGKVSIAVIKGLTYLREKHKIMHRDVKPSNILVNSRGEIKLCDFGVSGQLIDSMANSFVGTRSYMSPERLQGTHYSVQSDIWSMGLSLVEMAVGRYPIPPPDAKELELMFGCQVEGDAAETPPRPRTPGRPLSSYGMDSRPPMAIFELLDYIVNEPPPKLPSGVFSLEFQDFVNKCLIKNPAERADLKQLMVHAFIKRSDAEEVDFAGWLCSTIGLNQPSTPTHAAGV
Mitogen-activated protein kinase 14, sequence (Q16539 whole entry, the tested form may be a part): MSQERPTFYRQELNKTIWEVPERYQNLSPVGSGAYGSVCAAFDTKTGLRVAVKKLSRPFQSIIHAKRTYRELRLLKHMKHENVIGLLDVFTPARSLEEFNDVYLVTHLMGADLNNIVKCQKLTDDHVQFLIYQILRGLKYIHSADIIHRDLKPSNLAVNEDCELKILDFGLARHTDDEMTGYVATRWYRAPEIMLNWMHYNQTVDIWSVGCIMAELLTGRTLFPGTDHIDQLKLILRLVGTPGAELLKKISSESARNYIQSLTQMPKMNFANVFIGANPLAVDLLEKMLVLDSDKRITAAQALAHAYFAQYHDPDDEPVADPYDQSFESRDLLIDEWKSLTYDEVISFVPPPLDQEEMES
Calcium/calmodulin-dependent protein kinase kinase 2 (Homo sapiens), sequence (Q96RR4 2-588 limits assumed): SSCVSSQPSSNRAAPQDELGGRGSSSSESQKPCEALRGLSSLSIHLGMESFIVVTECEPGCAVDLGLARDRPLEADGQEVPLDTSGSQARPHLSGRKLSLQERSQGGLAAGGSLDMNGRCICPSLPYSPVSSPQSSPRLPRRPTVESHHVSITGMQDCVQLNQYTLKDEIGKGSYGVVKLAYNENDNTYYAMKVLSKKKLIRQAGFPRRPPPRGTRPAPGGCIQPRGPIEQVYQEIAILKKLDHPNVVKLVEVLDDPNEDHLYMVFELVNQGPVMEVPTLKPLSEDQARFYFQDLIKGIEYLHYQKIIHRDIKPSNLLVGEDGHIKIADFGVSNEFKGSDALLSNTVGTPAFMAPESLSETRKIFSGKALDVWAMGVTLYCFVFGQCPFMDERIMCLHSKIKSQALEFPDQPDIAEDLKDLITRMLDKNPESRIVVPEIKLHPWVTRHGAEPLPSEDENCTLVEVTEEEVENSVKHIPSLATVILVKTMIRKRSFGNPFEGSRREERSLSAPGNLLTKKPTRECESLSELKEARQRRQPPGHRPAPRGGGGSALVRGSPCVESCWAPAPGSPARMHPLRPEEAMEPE
Rho-associated protein kinase 2 (Rattus norvegicus), sequence (Q62868 whole entry, looked up): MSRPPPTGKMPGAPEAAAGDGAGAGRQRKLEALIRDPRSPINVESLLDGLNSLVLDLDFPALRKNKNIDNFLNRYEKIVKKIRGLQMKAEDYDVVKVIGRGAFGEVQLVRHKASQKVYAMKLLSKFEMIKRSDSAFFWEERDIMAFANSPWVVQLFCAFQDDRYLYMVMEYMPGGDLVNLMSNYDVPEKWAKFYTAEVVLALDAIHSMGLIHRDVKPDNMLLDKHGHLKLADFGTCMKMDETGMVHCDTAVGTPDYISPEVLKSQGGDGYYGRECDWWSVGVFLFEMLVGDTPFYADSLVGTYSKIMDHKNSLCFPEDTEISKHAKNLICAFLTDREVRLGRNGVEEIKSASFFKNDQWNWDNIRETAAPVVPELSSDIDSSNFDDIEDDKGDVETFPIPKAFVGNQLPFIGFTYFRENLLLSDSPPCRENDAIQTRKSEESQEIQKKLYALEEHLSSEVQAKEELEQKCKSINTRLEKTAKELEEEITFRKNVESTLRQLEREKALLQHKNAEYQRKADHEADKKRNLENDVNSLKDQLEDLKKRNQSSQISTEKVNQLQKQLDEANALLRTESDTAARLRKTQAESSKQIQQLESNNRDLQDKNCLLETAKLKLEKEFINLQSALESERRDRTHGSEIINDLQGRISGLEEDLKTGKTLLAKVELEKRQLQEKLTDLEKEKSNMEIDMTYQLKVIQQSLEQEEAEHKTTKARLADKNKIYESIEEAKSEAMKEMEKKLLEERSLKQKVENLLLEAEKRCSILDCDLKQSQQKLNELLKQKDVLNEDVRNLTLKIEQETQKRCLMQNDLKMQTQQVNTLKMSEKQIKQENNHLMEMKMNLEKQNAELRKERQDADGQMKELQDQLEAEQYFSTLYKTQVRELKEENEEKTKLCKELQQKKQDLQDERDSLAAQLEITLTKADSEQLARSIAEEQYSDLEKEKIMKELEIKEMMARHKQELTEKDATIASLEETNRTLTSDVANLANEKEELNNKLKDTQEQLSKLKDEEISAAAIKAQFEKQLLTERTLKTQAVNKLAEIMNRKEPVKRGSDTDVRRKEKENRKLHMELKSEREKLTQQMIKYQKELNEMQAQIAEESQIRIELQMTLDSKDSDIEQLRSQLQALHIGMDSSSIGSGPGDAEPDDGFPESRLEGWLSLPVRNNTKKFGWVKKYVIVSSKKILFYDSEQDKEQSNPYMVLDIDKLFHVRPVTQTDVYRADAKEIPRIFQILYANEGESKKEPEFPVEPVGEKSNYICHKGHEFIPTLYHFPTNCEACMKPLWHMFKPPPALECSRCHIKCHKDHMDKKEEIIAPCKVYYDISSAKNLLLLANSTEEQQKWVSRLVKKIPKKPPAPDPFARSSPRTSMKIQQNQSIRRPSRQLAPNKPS

Q: For Cc1cc([C@@H](C)Nc2ccccc2C(=O)O)c2nc(N3CCOCC3)cc(=O)n2c1 [AZD-6482], which inhibition [1] is on record?
A: -1.5%

Q: What about the Activity (Canis familiaris [2]) of the same molecule?
A: inactive

Q: What about the Activity (Rattus norvegicus [3]) of the same molecule?
A: 2.3 nM

Q: And the inhibition [4]?
A: 11%

Q: And the Activity (Rattus norvegicus [5])?
A: 2.2 nM

Q: And the IC50 [6]?
A: > 30 µM

Q: What about the inhibition [7] of the same molecule?
A: 21%

Q: And the inhibition [8]?
A: 9%

Q: And the Activity (Rattus norvegicus [9])?
A: 2.3 nM

Q: What about the Activity (Rattus norvegicus [10]) of the same molecule?
A: 7.7 mM

Q: And the Activity [11]?
A: Non-Toxic

Q: What about the IC50 [12] of the same molecule?
A: > 671 µM

Q: What about the Activity (Rattus norvegicus [13]) of the same molecule?
A: 1.8 nM

Q: What about the inhibition [14] of the same molecule?
A: 18%

Q: And the inhibition [15]?
A: 7.2%

Q: What about the inhibition [16] of the same molecule?
A: 7.6%

Q: What about the Activity (Rattus norvegicus [17]) of the same molecule?
A: 7.3 mM

Q: And the inhibition [18]?
A: 14%

Q: And the Activity (Rattus norvegicus [19])?
A: 7.8 mM

Q: And the inhibition [20]?
A: -7.3%

Q: And the IC50 [21]?
A: > 699 µM

Q: What about the IC50 (Focal adhesion kinase 1) of the same molecule?
A: > 1 mM

Q: What about the Activity (Canis familiaris [22]) of the same molecule?
A: inactive

Q: And the inhibition [23]?
A: 13%

Q: What about the inhibition [24] of the same molecule?
A: -5.9%

Q: What about the IC50 [25] of the same molecule?
A: 90 µM

Q: And the inhibition [26]?
A: 0.2%

Q: And the fraction unbound [27]?
A: 0.11

Q: And the inhibition [28]?
A: 9.9%

From ChEMBL document CHEMBL5678808, “Human target validation of phosphoinositide 3-kinase (PI3K)β: effects on platelets and insulin sensitivity, using AZD6482 a novel PI3Kβ inhibitor” (J Thromb Haemost, 2012)
